Calls of active or inactive are those of the source. The calls are words filed in the database; no cut-off is given here.
Tests used:
NIH3T3 [1] = assay: Induction of cell cycle arrest in mouse NIH3T3 cells expressing pRb assessed as percentage of cells at G0/G1 phase at 5 uM after 24 hrs by flow cytometry analysis (reference value: 44.7%); type: functional
HCT-116 [2] = assay: Antitumor activity against human HCT-116 cells xenografted in nude mouse assessed as decrease tumor volume at 30 mg/kg, ip administered every 12 hrs measured after 29 days; type: functional, organism-based; settings: time 29.0 day
Procedure, shortened: (§1)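 Female BALB/c nu/nu mice (19–21 g), 8 per group, injected s.c. with 0.1 mL HCT116 suspension (1 × 10^7 viable cells/mL in Hanks' buffer). Treatment started at about 100 mm3 (day 20). Dosing i.p. in 5% DMSO/0.05% Tween 80/95% saline at 10 mL/kg for 29 days; vehicle controls. Caliper volumes taken blinded every 2–4 days as length × width² × π/6. Dunnett ANOVA; growth rate compared as log-volume slopes.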

U2OS [3] = assay: Induction of cell cycle arrest in human U2OS cells expressing pRb assessed as percentage of cells at S phase at 5 uM after 24 hrs by flow cytometry analysis (reference value: 19.9%); type: functional
NIH3T3 [4] = assay: Induction of cell cycle arrest in mouse NIH3T3 cells expressing pRb assessed as percentage of cells at S phase at 5 uM after 24 hrs by flow cytometry analysis (reference value: 12.2%); type: functional
U2OS [5] = assay: Induction of cell cycle arrest in human U2OS cells assessed as percentage of cells at SubG1 phase, cells were released from mimosine block prior to compound addition at 10 uM after 38 hrs by flow cytometry analysis (reference value: 5%); type: functional
U2OS [6] = assay: Induction of cell cycle arrest in human U2OS cells assessed as percentage of cells at SubG1 phase, cells were released from mimosine block prior to compound addition at 5 uM after 38 hrs by flow cytometry analysis (reference value: 5%); type: functional
U2OS [7] = assay: Induction of cell cycle arrest in human U2OS cells assessed as percentage of cells at S phase, cells were released from mimosine block prior to compound addition at 10 uM after 16 hrs by flow cytometry analysis (reference value: 33%); type: functional
NIH3T3 [8] = assay: Induction of cell cycle arrest in mouse NIH3T3 cells expressing pRb-negative assessed as percentage of cells at S phase at 10 uM after 24 hrs by flow cytometry analysis (reference value: 20%); type: functional
MRC5 [9] = assay: Induction of cell cycle arrest in human MRC5 cells assessed as number of cells at G0/G1 phase at 10 uM after 24 hrs in presence of 10% serum by flow cytometry analysis (reference value: 64.1%); type: functional
U2OS [10] = assay: Induction of cell cycle arrest in human U2OS cells assessed as percentage of cells at S phase, cells were released from quinidine block prior to compound addition at 10 uM after 24 hrs by flow cytometry analysis (reference value: 21.39%); type: functional
[11] = target: Insulin-like growth factor 1 receptor (Homo sapiens, UniProt P08069); assay: Inhibition of GST-tagged human IGF-1R expressed in baculovirus infected Sf9 cells using tyrosine-containing peptide substrate in presence of ATP
Insulin-like growth factor 1 receptor, sequence (P08069 31-736 limits assumed): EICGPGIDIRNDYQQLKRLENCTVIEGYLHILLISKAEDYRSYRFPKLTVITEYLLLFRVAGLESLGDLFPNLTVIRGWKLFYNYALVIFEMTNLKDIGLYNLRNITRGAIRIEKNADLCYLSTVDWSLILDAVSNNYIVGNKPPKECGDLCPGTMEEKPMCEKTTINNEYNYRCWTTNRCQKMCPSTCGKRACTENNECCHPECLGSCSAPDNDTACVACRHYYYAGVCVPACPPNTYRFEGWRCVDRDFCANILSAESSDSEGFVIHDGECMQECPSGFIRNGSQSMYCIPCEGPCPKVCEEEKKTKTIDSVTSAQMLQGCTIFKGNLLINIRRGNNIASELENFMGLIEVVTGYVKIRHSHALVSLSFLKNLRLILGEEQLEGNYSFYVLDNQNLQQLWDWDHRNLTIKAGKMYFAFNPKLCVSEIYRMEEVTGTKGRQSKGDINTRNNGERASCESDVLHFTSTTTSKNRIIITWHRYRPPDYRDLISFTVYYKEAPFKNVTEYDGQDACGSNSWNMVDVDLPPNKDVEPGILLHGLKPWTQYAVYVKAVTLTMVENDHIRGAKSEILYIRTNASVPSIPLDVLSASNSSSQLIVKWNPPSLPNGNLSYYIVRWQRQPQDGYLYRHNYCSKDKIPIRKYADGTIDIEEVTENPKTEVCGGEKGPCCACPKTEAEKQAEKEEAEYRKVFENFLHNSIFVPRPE
Insulin-like growth factor 1 receptor, sequence (P08069 741-1367 limits assumed): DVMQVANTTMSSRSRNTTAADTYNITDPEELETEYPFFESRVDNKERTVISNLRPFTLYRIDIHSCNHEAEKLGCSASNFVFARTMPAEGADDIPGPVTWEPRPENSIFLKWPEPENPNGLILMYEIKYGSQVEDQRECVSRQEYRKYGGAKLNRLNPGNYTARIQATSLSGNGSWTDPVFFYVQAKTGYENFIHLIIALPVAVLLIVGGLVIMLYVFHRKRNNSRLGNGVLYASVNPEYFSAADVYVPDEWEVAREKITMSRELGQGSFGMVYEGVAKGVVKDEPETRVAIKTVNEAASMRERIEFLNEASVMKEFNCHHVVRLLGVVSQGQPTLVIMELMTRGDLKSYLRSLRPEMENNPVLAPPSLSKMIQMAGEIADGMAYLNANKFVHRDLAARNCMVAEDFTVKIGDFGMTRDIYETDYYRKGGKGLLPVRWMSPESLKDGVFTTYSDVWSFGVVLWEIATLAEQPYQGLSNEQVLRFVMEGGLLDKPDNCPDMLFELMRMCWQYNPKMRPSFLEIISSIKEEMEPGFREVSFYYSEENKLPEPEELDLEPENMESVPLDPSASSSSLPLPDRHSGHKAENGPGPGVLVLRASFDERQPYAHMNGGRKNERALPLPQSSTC

U2OS [12] = assay: Induction of cell cycle arrest in human U2OS cells expressing pRb negative assessed as percentage of cells at G0/G1 phase at 5 uM after 24 hrs by flow cytometry analysis (reference value: 42.5%); type: functional
U2OS [13] = assay: Induction of cell cycle arrest in human U2OS cells assessed as percentage of cells at SubG1 phase, cells were released from mimosine block prior to compound addition at 10 uM after 16 hrs by flow cytometry analysis (reference value: 2.2%); type: functional
U2OS [14] = assay: Induction of apoptosis in human U2OS cells assessed as number of apoptotic cells at 5 uM after 48 hrs by TUNEL staining based fluorescence analysis (reference value: 0.61%); type: functional
U2OS [15] = assay: Induction of cell cycle arrest in human U2OS cells assessed as percentage of cells at G0/G1 phase, cells were released from mimosine block prior to compound addition at 5 uM after 16 hrs by flow cytometry analysis (reference value: 17.2%); type: functional
U2OS [16] = assay: Induction of cell cycle arrest in human U2OS cells expressing pRb negative assessed as percentage of cells at S phase at 10 uM after 24 hrs by flow cytometry analysis (reference value: 30.3%); type: functional
NIH3T3 [17] = assay: Induction of cell cycle arrest in mouse NIH3T3 cells expressing pRb-negative assessed as percentage of cells at G0/G1 phase at 5 uM after 24 hrs by flow cytometry analysis (reference value: 43.5%); type: functional
[18] = target: Hepatocyte growth factor receptor (Homo sapiens, UniProt P08581); assay: Inhibition of GST-tagged human c-met expressed in baculovirus infected Sf9 cells using tyrosine-containing peptide substrate in presence of ATP
Hepatocyte growth factor receptor, sequence (P08581 whole entry): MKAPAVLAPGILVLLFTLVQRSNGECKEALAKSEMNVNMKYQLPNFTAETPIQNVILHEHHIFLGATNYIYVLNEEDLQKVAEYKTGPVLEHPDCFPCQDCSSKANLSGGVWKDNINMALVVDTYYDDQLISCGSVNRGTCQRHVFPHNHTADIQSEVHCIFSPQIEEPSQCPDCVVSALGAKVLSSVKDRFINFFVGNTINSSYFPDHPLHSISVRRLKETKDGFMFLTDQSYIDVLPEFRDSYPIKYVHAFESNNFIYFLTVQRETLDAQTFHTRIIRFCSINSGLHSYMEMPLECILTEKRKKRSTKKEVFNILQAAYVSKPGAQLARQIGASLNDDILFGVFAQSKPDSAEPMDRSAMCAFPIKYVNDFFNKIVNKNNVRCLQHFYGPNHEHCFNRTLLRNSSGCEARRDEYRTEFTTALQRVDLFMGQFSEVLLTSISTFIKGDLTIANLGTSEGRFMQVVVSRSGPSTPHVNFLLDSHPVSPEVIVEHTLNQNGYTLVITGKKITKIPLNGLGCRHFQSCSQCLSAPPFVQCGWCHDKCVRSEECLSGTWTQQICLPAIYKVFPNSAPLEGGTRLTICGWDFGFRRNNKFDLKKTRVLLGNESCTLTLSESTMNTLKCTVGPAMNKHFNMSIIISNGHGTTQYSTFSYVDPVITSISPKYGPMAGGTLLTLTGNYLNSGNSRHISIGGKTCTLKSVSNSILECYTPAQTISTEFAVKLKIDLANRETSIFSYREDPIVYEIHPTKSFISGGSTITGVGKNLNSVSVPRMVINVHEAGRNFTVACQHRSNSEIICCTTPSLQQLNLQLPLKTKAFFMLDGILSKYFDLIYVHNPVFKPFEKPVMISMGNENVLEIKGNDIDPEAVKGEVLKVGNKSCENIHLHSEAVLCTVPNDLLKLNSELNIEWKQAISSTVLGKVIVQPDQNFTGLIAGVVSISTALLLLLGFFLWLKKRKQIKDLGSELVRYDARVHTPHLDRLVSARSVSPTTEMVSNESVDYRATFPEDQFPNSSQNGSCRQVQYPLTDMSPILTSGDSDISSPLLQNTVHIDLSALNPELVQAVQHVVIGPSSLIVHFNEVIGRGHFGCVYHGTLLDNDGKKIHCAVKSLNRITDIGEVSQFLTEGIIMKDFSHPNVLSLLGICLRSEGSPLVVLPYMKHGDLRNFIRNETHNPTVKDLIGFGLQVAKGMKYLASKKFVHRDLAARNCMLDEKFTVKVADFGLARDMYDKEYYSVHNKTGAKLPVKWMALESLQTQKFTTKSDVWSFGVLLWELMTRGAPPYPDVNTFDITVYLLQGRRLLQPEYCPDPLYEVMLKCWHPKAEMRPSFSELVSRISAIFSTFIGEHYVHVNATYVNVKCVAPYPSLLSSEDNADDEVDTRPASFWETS

U2OS [19] = assay: Induction of cell cycle arrest in human U2OS cells assessed as percentage of cells at S phase, cells were released from mimosine block prior to compound addition at 10 uM after 38 hrs by flow cytometry analysis (reference value: […]%); type: functional
HCT-116 [20] = assay: Antitumor activity against human HCT-116 cells xenografted in nude mouse assessed as decrease tumor growth at 30 mg/kg, ip administered every 12 hrs measured after 29 days; type: functional, organism-based; procedure, shortened: as §1
U2OS [21] = assay: Induction of cell cycle arrest in human U2OS cells assessed as percentage of cells at G0/G1 phase, cells were released from mimosine block prior to compound addition at 5 uM after 38 hrs by flow cytometry analysis (reference value: 39.6%); type: functional
U2OS [22] = assay: Induction of cell cycle arrest in human U2OS cells assessed as percentage of cells at G2/M phase, cells were released from mimosine block prior to compound addition at 5 uM after 16 hrs by flow cytometry analysis (reference value: 47.6%); type: functional
MRC5 [23] = assay: Induction of cell cycle arrest in human MRC5 cells assessed as number of cells at G2/M phase at 10 uM after 24 hrs in presence of 10% serum by flow cytometry analysis (reference value: 14.9%); type: functional
U2OS [24] = assay: Induction of cell cycle arrest in human U2OS cells expressing pRb negative assessed as percentage of cells at S phase at 5 uM after 24 hrs by flow cytometry analysis (reference value: 30.3%); type: functional
HCT-116 [25] = assay: Induction of cell cycle arrest in human HCT-116 cells assessed as number of cells at SubG1 phase at 10 uM after 24 hrs in presence of 10% serum by flow cytometry analysis (reference value: 1.1%); type: functional
Procedure, shortened: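 HCT116 cells in McCoy's 5A were serum-starved 72 h in 0.1% serum, then released for 24 h into 10% serum with or without compound. They were fixed in 70% ethanol, RNase-treated (3 mg/mL, 30 min, 37 °C) and stained with 50 μg/mL propidium iodide. Flow cytometry on FL-2 area with doublet gating gave the percentages in sub-G1, G0/G1, S and G2/M.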

CCNc1cc(N[C@H]2CC[C@H](O)CC2)nc(Nc2ccc3c(ccn3Cc3ccccc3)c2)n1
Activity (NIH3T3 [1]): 92.3%
Activity (HCT-116 [2]): Active
Activity (U2OS [3]): 11%
Activity (NIH3T3 [4]): 3.2%
Activity (U2OS [5]): 56%
Activity (U2OS [6]): 13.2%
Activity (U2OS [7]): 29.5%
Activity (NIH3T3 [8]): 11.6%
Activity (MRC5 [9]): 84.8%
Activity (U2OS [10]): 7.6%
IC50 [11]: > 10 µM
Activity (U2OS [12]): 44.8%
Activity (U2OS [13]): 21.8%
Activity (U2OS [14]): 1%
Activity (U2OS [15]): 17.2%
Activity (U2OS [16]): 25.1%
Activity (NIH3T3 [17]): 49.8%
IC50 [18]: > 10 µM
Activity (U2OS [19]): 15.8%
Activity (HCT-116 [20]): Active
Activity (U2OS [21]): 34.8%
Activity (U2OS [22]): 47.6%
Activity (MRC5 [23]): 4.5%
Activity (U2OS [24]): 26.3%
Activity (HCT-116 [25]): 4.1%

— ChEMBL document CHEMBL5661964, “Selective in vivo and in vitro effects of a small molecule inhibitor of cyclin-dependent kinase 4” (J Natl Cancer Inst, 2001)
